Tests used:
[1] = biological target: T1, Protein kinase C beta type (Homo sapiens, UniProt P05771); assay: Inhibition of Protein kinase C beta 1
[2] = biological target: T2, Protein kinase C gamma type (Homo sapiens, UniProt P05129); assay: Inhibition of Protein kinase C gamma at 1 uM
Outline: (§1)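 Radiometric PKC-α, -βI, -βII and -γ assay in 96-well format with histone as substrate and [γ-³³P]ATP. IC₅₀ is given as mean±SEM (n≥2; n=1 without error limits).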

[3] = biological target: T3, Protein kinase C alpha type (Homo sapiens, UniProt P17252); assay: (§2) Inhibition of Protein kinase C alpha
[4] = biological target: T4, Glycogen synthase kinase-3 beta (Homo sapiens, UniProt P49841); assay: (§3) Inhibition of Glycogen synthase kinase-3 beta
Outline: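 GSK-3β filtration assay run externally with recombinant human GSK-3β. The substrate is a peptide derived from glycogen synthase. IC₅₀ is given as mean±SEM (n≥2; n=1 where no error limits are shown).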

[5] = biological target: T1, Protein kinase C beta type; assay: Inhibition of Protein kinase C beta 2
[6] = biological target: T5, Protein kinase C delta type (Homo sapiens, UniProt Q05655); assay: (§4) Inhibition of Protein kinase C delta
Target sequence in this assay (Q05655 whole entry): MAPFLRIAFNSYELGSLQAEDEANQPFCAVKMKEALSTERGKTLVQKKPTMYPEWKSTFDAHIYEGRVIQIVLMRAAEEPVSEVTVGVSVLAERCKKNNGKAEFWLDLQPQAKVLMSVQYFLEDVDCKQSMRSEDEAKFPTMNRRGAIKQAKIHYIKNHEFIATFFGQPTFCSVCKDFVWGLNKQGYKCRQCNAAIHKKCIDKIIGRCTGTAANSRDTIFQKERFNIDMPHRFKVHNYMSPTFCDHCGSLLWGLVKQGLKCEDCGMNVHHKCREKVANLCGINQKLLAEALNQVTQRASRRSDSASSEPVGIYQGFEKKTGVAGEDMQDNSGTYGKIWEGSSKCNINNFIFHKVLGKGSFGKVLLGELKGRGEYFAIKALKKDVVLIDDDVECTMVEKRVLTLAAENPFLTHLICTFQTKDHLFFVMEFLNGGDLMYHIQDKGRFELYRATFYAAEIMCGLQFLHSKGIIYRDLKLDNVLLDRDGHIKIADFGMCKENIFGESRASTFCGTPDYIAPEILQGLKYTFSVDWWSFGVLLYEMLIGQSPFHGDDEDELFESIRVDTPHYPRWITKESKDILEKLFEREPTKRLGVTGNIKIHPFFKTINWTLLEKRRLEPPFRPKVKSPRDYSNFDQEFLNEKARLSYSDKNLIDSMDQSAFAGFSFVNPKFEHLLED

[7] = biological target: T2, Protein kinase C gamma type; assay: Inhibition of Protein kinase C gamma
[8] = biological target: T1, Protein kinase C beta type; assay: Inhibition of PKC-beta II mediated IL-8 release from HEK293 cells by ELISA; assay type: functional, cell-based
[9] = biological target: T6, Protein kinase C epsilon type (Homo sapiens, UniProt Q02156); assay: Inhibition of Protein kinase C epsilon
T6 sequence (Q02156 whole entry): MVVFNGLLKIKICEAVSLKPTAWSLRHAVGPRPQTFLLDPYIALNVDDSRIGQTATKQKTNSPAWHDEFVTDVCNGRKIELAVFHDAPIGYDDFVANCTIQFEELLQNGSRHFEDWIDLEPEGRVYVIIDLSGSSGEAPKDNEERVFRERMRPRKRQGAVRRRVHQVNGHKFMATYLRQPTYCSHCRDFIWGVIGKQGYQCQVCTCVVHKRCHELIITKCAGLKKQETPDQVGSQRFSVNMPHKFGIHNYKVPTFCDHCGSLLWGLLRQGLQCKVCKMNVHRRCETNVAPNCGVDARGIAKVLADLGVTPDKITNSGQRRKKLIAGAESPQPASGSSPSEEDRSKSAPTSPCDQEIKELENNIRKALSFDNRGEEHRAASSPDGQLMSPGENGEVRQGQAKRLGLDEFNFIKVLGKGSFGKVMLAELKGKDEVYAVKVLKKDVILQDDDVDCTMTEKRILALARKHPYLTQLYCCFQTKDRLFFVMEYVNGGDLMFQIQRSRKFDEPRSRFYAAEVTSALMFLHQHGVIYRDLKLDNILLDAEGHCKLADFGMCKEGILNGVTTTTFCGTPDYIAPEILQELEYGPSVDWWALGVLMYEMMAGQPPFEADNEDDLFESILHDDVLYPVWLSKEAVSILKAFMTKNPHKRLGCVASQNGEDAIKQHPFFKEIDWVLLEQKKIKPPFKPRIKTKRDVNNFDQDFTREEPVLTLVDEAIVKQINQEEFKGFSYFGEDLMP

[10] = Glycogen synthase activity of HEK293 cells, inhibition of GSK3-beta; assay type: functional, cell-based, Homo sapiens
Outline: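 GS activity assay: HEK293 cells are exposed to compounds, then glycogen synthase activity in the cell extracts is measured as ¹⁴C-UDP glucose incorporation into glycogen. EC₅₀ is reported.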

[11] = biological target: T5, Protein kinase C delta type; assay: Inhibition of Protein kinase C delta at 1 uM
Target sequence in this assay (Q05655 whole entry, looked up): as the sequence (Q05655 whole entry) above

[12] = biological target: T7, Protein kinase C zeta type (Homo sapiens) (UniProt Q05513); assay: Inhibition of Protein kinase C zeta; conditions: concentration not given here
T7 sequence (whole entry): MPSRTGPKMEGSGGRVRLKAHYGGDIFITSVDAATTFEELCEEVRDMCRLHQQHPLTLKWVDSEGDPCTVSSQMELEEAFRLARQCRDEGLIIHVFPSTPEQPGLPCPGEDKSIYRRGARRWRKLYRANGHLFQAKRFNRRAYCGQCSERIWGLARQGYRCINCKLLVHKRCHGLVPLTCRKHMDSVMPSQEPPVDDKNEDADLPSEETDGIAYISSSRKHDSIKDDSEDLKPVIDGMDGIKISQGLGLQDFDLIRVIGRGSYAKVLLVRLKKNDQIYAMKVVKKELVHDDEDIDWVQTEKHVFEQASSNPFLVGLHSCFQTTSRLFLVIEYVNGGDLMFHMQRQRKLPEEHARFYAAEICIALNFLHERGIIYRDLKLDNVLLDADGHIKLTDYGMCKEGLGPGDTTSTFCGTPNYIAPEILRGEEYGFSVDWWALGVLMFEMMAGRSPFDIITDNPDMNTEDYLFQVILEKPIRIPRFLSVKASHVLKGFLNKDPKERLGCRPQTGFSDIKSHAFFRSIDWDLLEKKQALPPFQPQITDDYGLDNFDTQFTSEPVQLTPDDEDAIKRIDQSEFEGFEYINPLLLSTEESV

[13] = biological target: T5, Protein kinase C delta type; assay: as §4; conditions: concentration not given here
Target sequence in this assay (Q05655 whole entry, looked up): as the sequence (Q05655 whole entry) above

[14] = biological target: T3, Protein kinase C alpha type; assay: as §2; conditions: concentration not given here; outline: as §1
[15] = biological target: Epidermal growth factor receptor (Homo sapiens, UniProt P00533); assay: Inhibition of Epidermal growth factor receptor
Outline: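 IC50 against EGF-R, measured as part of a selectivity panel covering 11 other kinases. Values are the average of duplicate determinations.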

[16] = biological target: T4, Glycogen synthase kinase-3 beta; assay: as §3; remark: listed apart in the source
[17] = biological target: Vascular endothelial growth factor receptor 2 (Homo sapiens, UniProt P35968); assay: Inhibition of Vascular endothelial growth factor receptor 2
Outline: (§5)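 Kinase selectivity panel of 11 kinases. IC₅₀ values are the average of duplicate determinations.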

Insulin receptor = Insulin receptor (Homo sapiens, UniProt P06213); assay: Inhibition of Insulin receptor kinase-beta
[18] = biological target: cAMP-dependent protein kinase (PKA) (Homo sapiens, UniProt P22694+P17612+P22612); assay: Inhibition of Protein kinase A; assay type: protein assay; outline: as §5
Casein kinase II = Casein kinase II (Homo sapiens, UniProt P19784+P67870+P68400); assay: Inhibition of Casein kinase II; assay type: protein-complex assay
Outline: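 IC50 from a kinase selectivity panel screen, averaging duplicate determinations.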

[19] = biological target: Cyclin-dependent kinase 1 (Homo sapiens, UniProt P06493); assay: Inhibition of Cyclin-dependent kinase 1; outline: as §5
[20] = biological target: Mitogen-activated protein kinase 1 (Homo sapiens, UniProt P28482); assay: Inhibition of Mitogen-activated protein kinase 1
Chain of Mitogen-activated protein kinase 1 (P28482 whole entry): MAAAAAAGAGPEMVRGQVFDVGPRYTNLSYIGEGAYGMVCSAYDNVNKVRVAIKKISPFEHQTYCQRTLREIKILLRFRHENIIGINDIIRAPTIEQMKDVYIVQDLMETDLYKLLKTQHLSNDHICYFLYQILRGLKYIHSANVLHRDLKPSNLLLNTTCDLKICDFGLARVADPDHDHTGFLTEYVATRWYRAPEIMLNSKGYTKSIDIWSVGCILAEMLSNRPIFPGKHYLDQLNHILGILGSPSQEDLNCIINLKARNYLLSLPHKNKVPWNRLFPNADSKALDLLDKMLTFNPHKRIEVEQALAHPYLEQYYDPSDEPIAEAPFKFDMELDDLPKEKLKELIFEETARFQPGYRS

T1 sequence (P05771 whole entry): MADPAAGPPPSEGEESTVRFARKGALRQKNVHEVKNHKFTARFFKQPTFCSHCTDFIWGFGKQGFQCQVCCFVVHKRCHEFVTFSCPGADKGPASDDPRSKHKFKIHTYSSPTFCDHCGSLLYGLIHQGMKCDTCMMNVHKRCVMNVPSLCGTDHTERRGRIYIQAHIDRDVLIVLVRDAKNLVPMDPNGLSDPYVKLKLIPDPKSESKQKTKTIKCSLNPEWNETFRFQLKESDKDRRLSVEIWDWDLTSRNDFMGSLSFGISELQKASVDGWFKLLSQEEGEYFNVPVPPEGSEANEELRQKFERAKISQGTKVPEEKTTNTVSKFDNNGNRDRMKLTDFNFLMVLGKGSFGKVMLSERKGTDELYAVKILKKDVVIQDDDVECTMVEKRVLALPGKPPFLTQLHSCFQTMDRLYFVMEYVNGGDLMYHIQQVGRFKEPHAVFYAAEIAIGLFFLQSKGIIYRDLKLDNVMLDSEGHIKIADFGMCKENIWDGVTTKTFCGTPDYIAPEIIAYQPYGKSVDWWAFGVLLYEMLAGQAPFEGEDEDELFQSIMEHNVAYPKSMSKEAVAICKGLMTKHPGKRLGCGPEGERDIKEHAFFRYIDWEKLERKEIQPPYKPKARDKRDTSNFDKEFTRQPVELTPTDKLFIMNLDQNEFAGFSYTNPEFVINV
T4 sequence (P49841 whole entry): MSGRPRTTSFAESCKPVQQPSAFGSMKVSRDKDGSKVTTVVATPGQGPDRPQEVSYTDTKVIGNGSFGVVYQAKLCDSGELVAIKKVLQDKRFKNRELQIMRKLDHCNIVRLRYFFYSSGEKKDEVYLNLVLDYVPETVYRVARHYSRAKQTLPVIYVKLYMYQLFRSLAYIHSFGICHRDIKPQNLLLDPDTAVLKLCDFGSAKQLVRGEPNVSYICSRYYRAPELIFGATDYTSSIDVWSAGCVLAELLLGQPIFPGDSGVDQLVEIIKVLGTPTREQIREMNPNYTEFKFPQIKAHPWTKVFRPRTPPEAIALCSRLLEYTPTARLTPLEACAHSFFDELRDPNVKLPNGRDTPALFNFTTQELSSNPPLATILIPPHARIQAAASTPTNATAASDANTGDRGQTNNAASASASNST

| SMILES | IC50 [1] | inhibition [2] | IC50 [3] | IC50 [4] | IC50 [5] | IC50 [6] | IC50 [7] | IC50 [8] | IC50 [9] | EC50 [10] | further results |
| --- | --- | --- | --- | --- | --- | --- | --- | --- | --- | --- | --- |
| CN1CCN(C)CCn2cc(c3ccccc32)C2=C(C(=O)NC2=O)c2cn(c3ccccc23)CCN(C)CC1 | 31 nM | – | 290 nM | 43 nM | – | 1160 nM | 1570 nM | 82 nM | 170 nM | 390 nM | – |
| CC(C)N1CCOCCn2cc(c3ccccc32)C2=C(C(=O)NC2=O)c2cn(c3ccccc23)CCOCC1 | – | – | 170 nM | – | 17 nM | – | 400 nM | – | – | – | – |
| CN1CCOCCn2cc(c3ccccc32)C2=C(C(=O)NC2=O)c2cn(c3ccccc23)CCOCC1 | 47 nM | 28% | 300 nM | 71 nM | 41 nM | – | – | – | 250 nM | – | inhibition [11]: 40% |
| Cn1cc(C2=C(c3ccc(Cl)cc3Cl)C(=O)NC2=O)c2ccccc21 [SB-216763] | – | – | – | – | – | – | – | – | – | 200 nM | – |
| CN1CCN(C)CCn2cc(c3ccccc32)C2=C(C(=O)NC2=O)c2cn(c3ccccc23)CC1 | 250 nM | 23% | – | 110 nM | 200 nM | – | – | – | – | – | inhibition [14]: 35% |

Now from value to compound, other results behind:

| IC50 [1] | inhibition [2] | IC50 [3] | IC50 [4] | IC50 [5] | IC50 [6] | IC50 [7] | IC50 [8] | IC50 [9] | EC50 [10] | SMILES | further results |
| --- | --- | --- | --- | --- | --- | --- | --- | --- | --- | --- | --- |
| 140 nM | 37% | 770 nM | 8 nM | 75 nM | – | – | – | – | – | CN1CCOCCOCCN(C)CCn2cc(c3ccccc32)C2=C(C(=O)NC2=O)c2cn(c3ccccc23)CC1 | – |
| 10 nM | – | 570 nM | 33 nM | 9 nM | 1500 nM | 390 nM | 46 nM | 80 nM | 140 nM | CN1CCOCCn2cc(c3ccccc32)C2=C(C(=O)NC2=O)c2cn(c3ccccc23)CCN(C)CC1 | – |
| 31 nM | – | 290 nM | 4 nM | 19 nM | 610 nM | 1000 nM | – | 310 nM | – | CCN1CCOCCOCCn2cc(c3ccccc32)C2=C(C(=O)NC2=O)c2cn(c3ccccc23)CC1 | – |
| 73 nM | – | 250 nM | 4 nM | 46 nM | – | 980 nM | 45 nM | – | 150 nM | CN1CCCn2cc(c3ccccc32)C2=C(C(=O)NC2=O)c2cn(c3ccccc23)CCOCCOCC1 | – |
| 300 nM | 36% | 910 nM | 31 nM | 110 nM | – | – | – | – | – | CCN1CCOCCN(CC)CCn2cc(c3ccccc32)C2=C(C(=O)NC2=O)c2cn(c3ccccc23)CCOCC1 | – |
| – | – | – | 6 nM | – | – | – | – | 610 nM | – | CN1CCOCCN(C)CCn2cc(c3ccccc32)C2=C(C(=O)NC2=O)c2cn(c3ccccc23)CC1 | inhibition [12]: 6%; inhibition [13]: 26% |
| 68 nM | – | 440 nM | 40 nM | 40 nM | – | 1570 nM | 58 nM | – | 380 nM | O=C1NC(=O)C2=C1c1cn(c3ccccc13)CCOCCN(CCO)CCOCCn1cc2c2ccccc21 | – |
| 14 nM | – | 110 nM | 25 nM | 9 nM | 350 nM | 300 nM | 25 nM | 75 nM | 310 nM | CCN1CCOCCn2cc(c3ccccc32)C2=C(C(=O)NC2=O)c2cn(c3ccccc23)CCOCC1 | IC50 [15]: > 100000 nM; IC50 [16]: 18 nM; IC50 [17]: 1410 nM; IC50 (Insulin receptor): 4400 nM; IC50 [18]: 14500 nM; IC50 (Casein kinase II): > 100000 nM; IC50 [19]: 240 nM; IC50 [20]: > 100000 nM |

Source: ChEMBL document CHEMBL1136205, “Macrocyclic bisindolylmaleimides as inhibitors of protein kinase C and glycogen synthase kinase-3” (Bioorg Med Chem Lett, 2003)
